Results on ten molecules are retold here after ChEMBL document CHEMBL1124447, “Quinazoline antifolates inhibiting thymidylate synthase: 2-desamino derivatives with enhanced solubility and potency” (J Med Chem, 1989).

Values after ≈ are worked out from the molar mass of the structure shown.

The test system of one data set is L1210. Kind of data set: Compound was evaluated for inhibition dose required to inhibit the growth of L1210 cells in culture. Format: functional. As to conditions: Mus musculus, read-out: ID50 (the source's name).
The target of a further data set is Thymidylate synthase (Mus musculus, UniProt P07607). In words: Inhibitory concentration of compound to inhibit Thymidylate synthase (TS) in L1210 cells at conc. of 200 uM. Format: cell-based. In short, it runs like this: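 Partially purified thymidylate synthase from L1210 leukemia cells; the enzyme assay used (±)-5,10-methylenetetrahydrofolate (5,10-CH2-FH4) cofactor at 200 μM.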

A short description of data set [1]: Solubility at pH 5. The data set is classed as physicochemical. Particulars: buffer. In short, it runs like this:
(§1)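 Run at 18 °C in 0.01 M potassium phosphate buffer. A saturated suspension was brought to pH 7.4 with 5 M KOH, held overnight, filtered through 0.22 µm, readjusted and refiltered. For pH 5.0, part of the filtrate was acidified with phosphoric acid and refiltered, then diluted with pH 5.0 buffer if opalescent. Samples were diluted in 0.1 M NaOH and concentration read by UV absorbance at 301.5 nm.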

Data set [2] in a line: Solubility at pH 7.4. Format: physicochemical. As to conditions: buffer. In short, it runs like this:
as §1

Thymidylate synthase, sequence (P07607 whole entry): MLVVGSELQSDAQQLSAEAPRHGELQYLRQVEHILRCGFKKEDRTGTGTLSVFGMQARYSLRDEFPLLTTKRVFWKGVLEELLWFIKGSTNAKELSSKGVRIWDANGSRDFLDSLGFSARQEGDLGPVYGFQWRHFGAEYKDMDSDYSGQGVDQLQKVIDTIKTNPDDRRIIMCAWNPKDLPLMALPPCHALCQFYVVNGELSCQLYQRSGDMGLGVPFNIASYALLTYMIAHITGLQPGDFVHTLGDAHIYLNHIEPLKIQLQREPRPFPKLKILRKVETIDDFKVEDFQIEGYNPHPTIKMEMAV

Consider `CCN(Cc1ccc2ncnc(O)c2c1)c1ccc(C(=O)NC(CCC(=O)O)C(=O)O)cc1` (stereo not drawn), for which, in the data set with L1210, the IC50 turned out to be 2.7 µM.
For the molecule `O=C(O)CCC(NC(=O)c1ccc(NCc2ccc3ncnc(O)c3c2)cc1)C(=O)O` (stereo not drawn), in the data set with L1210, the IC50 worked out at 0.4 µM.
Regarding `CN(Cc1ccc2ncnc(O)c2c1)c1ccc(C(=O)NC(CCC(=O)O)C(=O)O)cc1` (stereo not drawn), the results for the IC50 with L1210 and against Thymidylate synthase were 0.9 µM and 1.06 µM, respectively.
For `C=CCN(Cc1ccc2nc(N)nc(O)c2c1)c1ccc(C(=O)NC(CCC(=O)O)C(=O)O)cc1` (stereo not drawn) the same measures were 6 µM and 0.28 µM.
As to `C=CCN(Cc1ccc2ncnc(O)c2c1)c1ccc(C(=O)NC(CCC(=O)O)C(=O)O)cc1` (stereo not drawn), the IC50 came to 2.5 µM in the data set with L1210 and 1.12 µM at Thymidylate synthase.
As a reminder, the solubility is the dissolved amount per volume that the medium holds. Read a low solubility as a poorly soluble substance. With `C#CCN(Cc1ccc2ncnc(O)c2c1)c1ccc(C(=O)NC(CCC(=O)O)C(=O)O)cc1` (stereo not drawn), the solubility in data set [1] was 43 µg/mL (≈ 93 µM); in data set [2] it was greater than 107000 µg/mL. In addition, in the data set on L1210, the IC50 is 0.4 µM.
For `C#CCN(Cc1ccc2[nH]c(N)nc(=O)c2c1)c1ccc(C(=O)NC(CCC(=O)O)C(=O)O)cc1` (stereo not drawn), the values for the solubility in data set [1] and in data set [2] were 8.6 µg/mL (≈ 18 µM) and 312 µg/mL (≈ 653 µM), respectively. For the same molecule, in the data set on L1210, the IC50 came to 3.4 µM.
As to `Nc1nc(O)c2cc(CNc3ccc(C(=O)NC(CCC(=O)O)C(=O)O)cc3)ccc2n1` (stereo not drawn) [DIDEAZAFOLATE], the IC50 in the data set on L1210 turned out to be 2.7 µM.
Still for that read-out and setting: to `CCN(Cc1ccc2nc(N)nc(O)c2c1)c1ccc(C(=O)NC(CCC(=O)O)C(=O)O)cc1` (stereo not drawn) belongs 9 µM.
With `CN(Cc1ccc2nc(N)nc(O)c2c1)c1ccc(C(=O)NC(CCC(=O)O)C(=O)O)cc1` (stereo not drawn), the IC50 with L1210 was 4.5 µM; against Thymidylate synthase, 0.36 µM.
